Published values of several laboratories.
Compare with care: the assays were run in different laboratories.
BRAF V600E: Serine/threonine-protein kinase B-raf (BRAF, Homo sapiens, UniProt P15056, V600E)
BRAF: Serine/threonine-protein kinase B-raf (BRAF, Homo sapiens, UniProt P15056)

| Structure (SMILES) | target | assay | conditions | remaining binding |
| --- | --- | --- | --- | --- |
| COc1ccc2cc(OCC3(C(=O)O)CN(C(=O)c4ccc(F)cc4)C3)ccc2c1 | BRAF V600E | cell-free assay, competition with immobilised ligand | 1 µM | 100% |
| O=C(c1ccc(Nc2ncc(Cl)c(-c3cc4ccccc4s3)n2)cc1)N1CCC(N2CCCC2)CC1 | BRAF | binding, competition with immobilised ligand | 1 µM | 64% |
| Cc1cc(NC(=O)c2cccc(S(F)(F)(F)(F)F)c2)cc(-n2ccn3nc(-c4cccnc4)cc23)c1 | BRAF V600E | cell-free assay, competition with immobilised ligand | 1 µM | 24.4% |
| C[C@@H]1CN(c2ccc3ncc(-c4ccc5[nH]nc(C6CC6)c5c4)n3n2)C[C@H](C)O1 | BRAF | binding, competition with immobilised ligand | 50 nM | 91% |
| N[C@H]1CCN(c2nccc(-c3cnn4ncccc34)n2)C1 | BRAF | binding | 1 µM | 84% |
| Cc1nc(Cc2cccc(C(F)(F)F)c2)sc1-c1ccc(C(N)=O)nc1 | BRAF V600E | cell-free assay, competition with immobilised ligand | 1 µM | 100% |
| COc1ncc2cc3ccccc3nc2c1C#N | BRAF V600E | cell-free assay, competition with immobilised ligand | 5 µM | 100% |
| COc1cnc(Nc2cccc(S(N)(=O)=O)c2)nc1N1CCN(c2ccccc2)C(=O)C1 | BRAF | binding, competition with immobilised ligand | 1 µM | 87% |
| CN(C)C(=O)Cn1cc(-c2nc(C3(c4ccc(-c5cnc(N)nc5)cc4)CC3)no2)cn1 | BRAF | cell-free assay, competition with immobilised ligand | 1 µM | 88% |
| C[C@H]1CCN(c2nccc(-c3cnn4ncccc34)n2)C1 | BRAF V600E | binding | 1 µM | 93% |
| O=C(NCCCN1CCOCC1)c1ccc(Nc2ncc(Cl)c(-c3ccc(Cl)s3)n2)cc1 | BRAF V600E | binding, competition with immobilised ligand | 1 µM | 92% |
| C[C@@H](c1ccc(-n2cnc3c(N)ncnc32)cc1)N1CCc2nn(C)c(Cc3ccccc3)c2C1=O | BRAF V600E | binding, competition with immobilised ligand | 0.1 µM | 76% |
| c1cnn2ncc(-c3ccnc(N4CCC45COC5)n3)c2c1 | BRAF | binding | 1 µM | 56% |
| C=CC(=O)N1CCC(C(=O)NCC(=O)N2CCN(c3nc(-c4cnc(N)nc4C(F)F)nc(N4CCOCC4)n3)CC2)CC1 | BRAF | binding, competition with immobilised ligand | 1 µM | 92% |
| O=C(c1ccc(Nc2nccc(-c3cc4ccccc4s3)n2)cc1)N1CCC(N2CCCC2)CC1 | BRAF V600E | binding, competition with immobilised ligand | 1 µM | 21% |
| CN(C)c1nccc(-c2cnn3ncccc23)n1 | BRAF | binding | 1 µM | 74% |
| Cc1cnc(Nc2ccc(C(=O)N3CCC(N4CCCC4)CC3)cc2)nc1-c1cc2ccccc2s1 | BRAF | binding, competition with immobilised ligand | 1 µM | 46% |
| F[C@@H]1CCN(c2nccc(-c3cnn4ncccc34)n2)C1 | BRAF V600E | binding | 1 µM | 100% |
| C[C@@H]1CN(c2cc(-c3n[nH]c4ccc(OC5(C)CC5)cc34)ncn2)C[C@H](C)O1 | BRAF V600E | cell-free assay, competition with immobilised ligand | 0.1 µM | 89% |

| Structure (SMILES) | target | assay | conditions | remaining binding |
| --- | --- | --- | --- | --- |
| O=C(c1ccc(Nc2ncc(Cl)c(-c3ccc(Cl)s3)n2)cc1)N1CCC(N2CCCC2)CC1 | BRAF V600E | binding, competition with immobilised ligand | 1 µM | 37% |
| O=C(NCC1CCOCC1)c1n[nH]cc1NC(=O)c1c(F)cccc1F | BRAF | binding, competition with immobilised ligand | 1 µM | 93% |
| Cc1nccc(COC(=O)N2C[C@@H]3[C@@H](CNC(=O)c4ccc5[nH]nnc5c4)[C@@H]3C2)n1 | BRAF V600E | cell-free assay, competition with immobilised ligand | 1 µM | 100% |
| CNC(=O)[C@@H]1CC[C@@H](n2c(-c3ccc4cnccc4c3)nc3ccc(C(=O)NCc4cccc(C(N)=O)c4)cc32)C1 | BRAF | binding, competition with immobilised ligand | 1 µM | 100% |
| O=C(Nc1c[nH]nc1C(=O)NC1CCNCC1)c1cc(F)cc(F)c1 | BRAF V600E | binding, competition with immobilised ligand | 1 µM | 100% |
| c1cncc(-c2cccc(Nc3nccc(NC4CCCCC4)n3)c2)c1 | BRAF | binding, competition with immobilised ligand | 10 µM | 69% |
| CC(C)(C)c1ccc(-c2nc(CBr)nn2-c2cccc(O)c2)cc1 | BRAF | cell-free assay, competition with immobilised ligand | 10 µM | 77% |
| CCN1CCN(Cc2ccc(C(=O)Nc3ccc(C)c(Oc4ccc5c(c4)CC(=O)N5)c3)cc2C(F)(F)F)CC1 | BRAF V600E | binding, competition with immobilised ligand | 1 µM | 28% |
| COc1ccnn2ncc(-c3ccnc(N(C)C)n3)c12 | BRAF | binding | 1 µM | 48% |
| O=C(NCCCN1CCOCC1)c1ccc(Nc2nccc(-c3cc4ccccc4s3)n2)cc1 | BRAF | binding, competition with immobilised ligand | 1 µM | 77% |
| CNCc1ccccc1-c1csc([C@H](C)Nc2nc(C)nc3cc(OC)c(OC)cc23)c1 | BRAF | cell-free assay, competition with immobilised ligand | 1 µM | 97% |
| Cc1cnn2ncc(-c3ccnc(N(C)C)n3)c2c1 | BRAF | binding | 1 µM | 82% |
| COc1cnc(Nc2cccc(S(N)(=O)=O)c2)nc1N1CCN(c2ccccc2)CC1 | BRAF V600E | binding, competition with immobilised ligand | 1 µM | 82% |
| CS(=O)(=O)N1CCCC(NC(=O)[C@H](CCC2CCCCC2)NC(=O)c2ccc(CNc3ncnc4c3nnn4-c3ccccc3)cc2)C1 (stereo partly shown) | BRAF | cell-free assay, competition with immobilised ligand | 0.1 µM | 81% |
| CN(CCCC(F)(F)F)c1nccc(-c2cnn3ncccc23)n1 | BRAF V600E | binding | 1 µM | 100% |
| CN1CCN(c2ccc(Nc3nccc(-c4cccc([N+](=O)[O-])c4)n3)cc2C(F)(F)F)CC1 | BRAF V600E | binding | 10 µM | 3.8% |
| N#Cc1ccccc1CSc1nnc2c(n1)[nH]c1ccccc12 | BRAF V600E | binding, competition with immobilised ligand | 10 µM | 100% |
| Nc1ncc2c(n1)-c1c([nH]c3ccc(C#CC4CC4)cc13)CCCC2 | BRAF | binding, competition with immobilised ligand | 1 µM | 100% |
